In ChEMBL document CHEMBL3817768, “Identification of a Chemical Probe for Family VIII Bromodomains through Optimization of a Fragment Hit” (J Med Chem, 2016):
The source made the active and inactive calls. The rule behind the calls is not given here.

Tests used:
[1] = target: T1, Protein polybromo-1 (Homo sapiens, UniProt Q86U86); test: Binding affinity to human PB1 isoform 2 expressed in BL21 (DE3)-R3-BirA cells assessed as change in melting temperature at 10 uM by sypro-orange dye-based differential scanning fluorimetric analysis; type: cell-based
T1 sequence (Q86U86 whole entry, canonical isoform): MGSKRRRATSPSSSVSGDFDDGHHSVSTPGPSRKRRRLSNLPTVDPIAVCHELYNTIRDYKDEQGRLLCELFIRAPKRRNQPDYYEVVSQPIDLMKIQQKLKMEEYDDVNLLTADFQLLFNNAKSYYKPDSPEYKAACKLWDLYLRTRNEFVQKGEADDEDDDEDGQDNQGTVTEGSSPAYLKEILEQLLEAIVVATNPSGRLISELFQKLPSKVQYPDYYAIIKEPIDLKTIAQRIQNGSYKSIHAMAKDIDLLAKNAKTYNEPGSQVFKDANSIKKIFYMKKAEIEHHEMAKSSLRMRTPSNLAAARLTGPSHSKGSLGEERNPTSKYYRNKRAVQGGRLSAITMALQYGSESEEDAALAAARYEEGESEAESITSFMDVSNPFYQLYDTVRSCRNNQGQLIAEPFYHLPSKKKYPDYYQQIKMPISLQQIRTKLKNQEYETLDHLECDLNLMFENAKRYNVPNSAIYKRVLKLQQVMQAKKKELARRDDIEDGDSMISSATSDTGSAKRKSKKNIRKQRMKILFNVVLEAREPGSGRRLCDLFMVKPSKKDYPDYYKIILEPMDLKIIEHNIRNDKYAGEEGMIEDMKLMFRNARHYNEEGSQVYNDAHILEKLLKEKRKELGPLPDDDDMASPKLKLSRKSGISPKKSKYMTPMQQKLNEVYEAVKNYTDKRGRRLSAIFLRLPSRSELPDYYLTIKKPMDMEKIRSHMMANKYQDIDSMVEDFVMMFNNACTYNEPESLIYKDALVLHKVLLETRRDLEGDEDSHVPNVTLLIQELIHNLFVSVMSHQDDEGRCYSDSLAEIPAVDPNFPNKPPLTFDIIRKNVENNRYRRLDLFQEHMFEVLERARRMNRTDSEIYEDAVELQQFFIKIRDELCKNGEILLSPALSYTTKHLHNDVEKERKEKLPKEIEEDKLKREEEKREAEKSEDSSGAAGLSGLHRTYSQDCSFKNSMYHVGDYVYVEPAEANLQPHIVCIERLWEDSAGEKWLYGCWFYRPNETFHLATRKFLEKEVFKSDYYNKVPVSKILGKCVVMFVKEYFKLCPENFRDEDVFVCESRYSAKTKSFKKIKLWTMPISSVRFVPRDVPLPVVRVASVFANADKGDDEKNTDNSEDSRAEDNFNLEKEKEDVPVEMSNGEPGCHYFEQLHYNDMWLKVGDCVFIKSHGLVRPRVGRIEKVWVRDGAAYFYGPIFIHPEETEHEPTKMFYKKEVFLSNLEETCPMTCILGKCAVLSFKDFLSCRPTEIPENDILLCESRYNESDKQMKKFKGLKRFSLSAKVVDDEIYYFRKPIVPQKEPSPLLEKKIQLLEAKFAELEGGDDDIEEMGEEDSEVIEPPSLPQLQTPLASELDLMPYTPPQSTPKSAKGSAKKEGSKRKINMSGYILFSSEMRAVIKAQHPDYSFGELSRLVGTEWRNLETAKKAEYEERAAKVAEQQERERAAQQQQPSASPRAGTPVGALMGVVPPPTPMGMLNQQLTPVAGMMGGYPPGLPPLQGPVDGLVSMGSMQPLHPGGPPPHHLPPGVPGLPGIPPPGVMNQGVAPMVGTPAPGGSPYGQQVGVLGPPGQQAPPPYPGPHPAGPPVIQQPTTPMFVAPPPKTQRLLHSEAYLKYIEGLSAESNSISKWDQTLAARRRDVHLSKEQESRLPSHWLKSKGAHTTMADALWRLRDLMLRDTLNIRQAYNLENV
How it was run: (§1)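 Thermal shift (DSF) screen of bromodomain proteins with compound at 10 μM; binding read as change in melting temperature (Tm shift).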

[2] = target: T1, Protein polybromo-1; test: Binding affinity to human PB1 isoform 3 expressed in BL21 (DE3)-R3-BirA cells assessed as change in melting temperature at 10 uM by sypro-orange dye-based differential scanning fluorimetric analysis; type: cell-based; how it was run: as §1
[3] = target: T1, Protein polybromo-1; test: Binding affinity to human PB1 isoform 4 expressed in BL21 (DE3)-R3-BirA cells assessed as change in melting temperature at 10 uM by sypro-orange dye-based differential scanning fluorimetric analysis; type: cell-based; how it was run: as §1
[4] = target: T1, Protein polybromo-1; test: Binding affinity to human PB1 isoform 5 expressed in BL21 (DE3)-R3-BirA cells assessed as change in melting temperature at 10 uM by sypro-orange dye-based differential scanning fluorimetric analysis; type: cell-based; how it was run: as §1
[5] = target: T2, SWI/SNF-related matrix-associated actin-dependent regulator of chromatin subfamily A member 2 (Homo sapiens, UniProt P51531); test: Binding affinity to human SMARC2A expressed in BL21 (DE3)-R3-BirA cells assessed as change in melting temperature at 10 uM by sypro-orange dye-based differential scanning fluorimetric analysis; type: cell-based; how it was run: as §1
T2 sequence (P51531 whole entry): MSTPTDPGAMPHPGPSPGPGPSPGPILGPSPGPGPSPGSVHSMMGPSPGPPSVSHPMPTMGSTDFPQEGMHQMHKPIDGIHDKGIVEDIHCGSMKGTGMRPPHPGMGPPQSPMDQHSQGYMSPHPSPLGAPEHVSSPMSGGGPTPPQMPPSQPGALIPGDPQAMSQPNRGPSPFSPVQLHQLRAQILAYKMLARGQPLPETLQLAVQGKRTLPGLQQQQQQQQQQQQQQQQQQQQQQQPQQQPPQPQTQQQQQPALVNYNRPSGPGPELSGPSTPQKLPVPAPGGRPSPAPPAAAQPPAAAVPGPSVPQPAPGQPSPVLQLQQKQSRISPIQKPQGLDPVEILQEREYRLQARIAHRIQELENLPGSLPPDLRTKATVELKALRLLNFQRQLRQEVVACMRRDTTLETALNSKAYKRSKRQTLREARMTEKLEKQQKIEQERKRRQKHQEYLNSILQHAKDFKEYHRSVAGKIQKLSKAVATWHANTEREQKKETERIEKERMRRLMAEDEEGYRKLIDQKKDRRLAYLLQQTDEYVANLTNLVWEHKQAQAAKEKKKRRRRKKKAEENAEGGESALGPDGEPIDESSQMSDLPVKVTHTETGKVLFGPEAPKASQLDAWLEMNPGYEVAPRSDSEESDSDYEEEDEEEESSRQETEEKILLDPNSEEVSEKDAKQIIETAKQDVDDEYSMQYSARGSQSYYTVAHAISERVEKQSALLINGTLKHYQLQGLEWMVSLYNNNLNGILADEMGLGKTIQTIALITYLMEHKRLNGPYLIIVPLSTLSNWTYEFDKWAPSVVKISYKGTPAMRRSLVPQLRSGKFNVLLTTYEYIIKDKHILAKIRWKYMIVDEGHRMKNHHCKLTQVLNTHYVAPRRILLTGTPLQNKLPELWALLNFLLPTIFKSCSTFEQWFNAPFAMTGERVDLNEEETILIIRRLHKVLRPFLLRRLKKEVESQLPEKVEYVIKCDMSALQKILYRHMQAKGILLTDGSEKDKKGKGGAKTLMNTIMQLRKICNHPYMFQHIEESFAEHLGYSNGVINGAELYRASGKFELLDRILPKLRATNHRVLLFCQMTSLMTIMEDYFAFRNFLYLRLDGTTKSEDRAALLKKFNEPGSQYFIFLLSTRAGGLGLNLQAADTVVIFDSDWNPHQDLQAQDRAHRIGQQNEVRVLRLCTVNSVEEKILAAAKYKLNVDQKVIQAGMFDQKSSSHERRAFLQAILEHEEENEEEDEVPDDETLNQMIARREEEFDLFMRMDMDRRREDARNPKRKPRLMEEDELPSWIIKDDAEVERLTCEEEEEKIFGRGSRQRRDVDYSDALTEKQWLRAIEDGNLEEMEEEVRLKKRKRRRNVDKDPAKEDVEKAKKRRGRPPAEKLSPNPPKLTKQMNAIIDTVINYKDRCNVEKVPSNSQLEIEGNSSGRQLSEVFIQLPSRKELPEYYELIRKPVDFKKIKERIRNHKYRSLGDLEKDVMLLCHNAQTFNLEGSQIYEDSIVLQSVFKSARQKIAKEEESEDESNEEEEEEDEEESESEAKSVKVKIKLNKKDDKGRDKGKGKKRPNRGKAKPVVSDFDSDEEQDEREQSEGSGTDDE

[6] = target: T2, SWI/SNF-related matrix-associated actin-dependent regulator of chromatin subfamily A member 2; test: Binding affinity to human SMARC2B expressed in BL21 (DE3)-R3-BirA cells assessed as change in melting temperature at 10 uM by sypro-orange dye-based differential scanning fluorimetric analysis; type: cell-based; how it was run: as §1
[7] = target: T3, SWI/SNF-related matrix-associated actin-dependent regulator of chromatin subfamily A member 4 (Homo sapiens, UniProt P51532); test: Binding affinity to human SMARCA4 expressed in BL21 (DE3)-R3-BirA cells assessed as change in melting temperature at 10 uM by sypro-orange dye-based differential scanning fluorimetric analysis; type: cell-based; how it was run: as §1
T3 sequence (P51532 whole entry, canonical isoform): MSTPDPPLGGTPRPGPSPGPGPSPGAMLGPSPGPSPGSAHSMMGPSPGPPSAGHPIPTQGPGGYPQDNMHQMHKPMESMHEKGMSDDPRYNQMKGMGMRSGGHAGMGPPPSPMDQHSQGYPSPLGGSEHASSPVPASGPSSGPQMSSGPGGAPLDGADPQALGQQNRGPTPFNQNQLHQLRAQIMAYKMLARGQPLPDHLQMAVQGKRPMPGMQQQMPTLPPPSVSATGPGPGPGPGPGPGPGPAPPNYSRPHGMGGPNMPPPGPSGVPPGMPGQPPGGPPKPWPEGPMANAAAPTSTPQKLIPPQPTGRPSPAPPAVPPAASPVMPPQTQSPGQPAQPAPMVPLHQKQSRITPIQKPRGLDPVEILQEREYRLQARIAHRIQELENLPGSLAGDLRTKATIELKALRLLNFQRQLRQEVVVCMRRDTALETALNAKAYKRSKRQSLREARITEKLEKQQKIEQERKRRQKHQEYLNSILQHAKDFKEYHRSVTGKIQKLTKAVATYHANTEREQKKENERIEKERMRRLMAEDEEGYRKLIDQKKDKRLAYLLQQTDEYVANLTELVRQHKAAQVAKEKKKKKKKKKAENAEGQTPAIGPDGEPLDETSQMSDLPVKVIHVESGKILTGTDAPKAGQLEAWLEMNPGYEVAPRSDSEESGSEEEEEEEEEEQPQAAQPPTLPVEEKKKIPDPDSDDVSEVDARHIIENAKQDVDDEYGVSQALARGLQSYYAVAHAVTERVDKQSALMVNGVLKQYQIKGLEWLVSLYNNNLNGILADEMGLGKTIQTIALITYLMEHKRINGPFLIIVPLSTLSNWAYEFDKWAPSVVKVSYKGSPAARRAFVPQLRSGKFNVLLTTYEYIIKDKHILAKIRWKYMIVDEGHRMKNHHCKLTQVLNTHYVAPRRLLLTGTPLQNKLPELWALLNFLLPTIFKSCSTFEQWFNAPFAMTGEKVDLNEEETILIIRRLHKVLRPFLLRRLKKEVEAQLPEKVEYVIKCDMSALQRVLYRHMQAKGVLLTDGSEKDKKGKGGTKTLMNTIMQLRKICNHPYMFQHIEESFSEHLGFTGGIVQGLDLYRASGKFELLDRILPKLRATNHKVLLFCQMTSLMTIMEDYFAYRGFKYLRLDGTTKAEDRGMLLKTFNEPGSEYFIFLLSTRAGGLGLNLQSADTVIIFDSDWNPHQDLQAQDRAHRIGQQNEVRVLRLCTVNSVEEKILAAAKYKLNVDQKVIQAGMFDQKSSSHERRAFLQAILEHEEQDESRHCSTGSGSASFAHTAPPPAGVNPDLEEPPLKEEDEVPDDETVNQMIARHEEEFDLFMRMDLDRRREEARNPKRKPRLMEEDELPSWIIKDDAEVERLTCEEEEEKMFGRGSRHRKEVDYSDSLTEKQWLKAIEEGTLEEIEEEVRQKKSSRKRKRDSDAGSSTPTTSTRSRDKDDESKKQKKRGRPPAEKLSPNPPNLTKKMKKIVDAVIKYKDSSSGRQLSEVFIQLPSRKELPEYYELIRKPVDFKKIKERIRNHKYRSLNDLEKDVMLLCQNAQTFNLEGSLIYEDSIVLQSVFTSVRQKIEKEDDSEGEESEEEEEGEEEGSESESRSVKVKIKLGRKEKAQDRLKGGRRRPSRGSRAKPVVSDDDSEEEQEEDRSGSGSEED

[8] = target: T1, Protein polybromo-1; test: Binding affinity to human PB1 isoform 2 expressed in BL21 (DE3)-R3-BirA cells by isothermal titration Calorimetry
How it was run: (§2)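 Absolute binding affinity measured by isothermal titration calorimetry on the bromodomain protein.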

[9] = target: T1, Protein polybromo-1; test: Binding affinity to human PB1 isoform 5 expressed in BL21 (DE3)-R3-BirA cells by isothermal titration calorimetry; how it was run: as §2
[10] = target: T3, SWI/SNF-related matrix-associated actin-dependent regulator of chromatin subfamily A member 4; test: Binding affinity to human SMARCA4 expressed in BL21 (DE3)-R3-BirA cells by isothermal titration calorimetry
[11] = Half life in PBS at pH 7.4 at 20 degC; type: ADME; details: buffer
[12] = target: T1, Protein polybromo-1; test: Inhibition of chromatin binding to full length GFP-tagged PB1 expressed in human U2OS cells assessed as acceleration of FRAP half-recovery time at 1 uM incubated for 1 hr in presence of SAHA by FRAP assay; type: cell-based
How it was run: (§3)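 U2OS cells transfected with full-length GFP-PB1 and treated with SAHA to induce hyperacetylation. Mutant controls were PB1 N263A (second bromodomain) and N707F (fifth bromodomain). Read-out is FRAP half-recovery time (t½) from individual recovery curves, at least 20 cells per group, reported as mean ± SEM. Compared against WT with 2.5 μM SAHA.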

[13] = tested on: C2C12; test: Inhibition of differentiation in mouse C2C12 cells assessed as shortening of myotubes with lower nuclei at 500 nM to 50 uM by HRP-peroxidase-based immunocytochemistry relative to control; type: functional, cell-based
How it was run: (§4)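 C2C12 myoblasts grown with compound through differentiation, normally seen within 48 hours. Scored by cell fusion into myotubes (myotube length, nuclei per myotube) and MyHC expression relative to controls; myogenin monitored as an early marker.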

[14] = tested on: 786-0; test: Antiproliferative activity against human 786-0 cells at 0.1 to 10 uM incubated for 24 to 72 hrs by MTT assay; type: functional, cell-based
How it was run: (§5)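 Clear cell renal carcinoma lines (786-O with wild-type PB1 expression; Rcc4 with PB1 downregulation) treated with compound; proliferation read-out.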

[15] = tested on: RCC4; test: Antiproliferative activity against human RCC4 cells at 0.1 to 10 uM incubated for 24 to 72 hrs by MTT assay; type: functional, cell-based; how it was run: as §5
[16] = tested on: C2C12; test: Cytotoxicity against mouse C2C12 cells assessed as cell viability up to 50 uM after 72 hrs by MTT assay; type: cell-based; details: c2c12, 72 h
[17] = Cytotoxicity against mouse C3H10T1/2 cells assessed as cell viability up to 50 uM after 72 hrs by MTT assay; type: cell-based; details: c3h 10t1/2, 72 h
[18] = tested on: C2C12; test: Cytotoxicity against mouse C2C12 cells assessed as cell death at 100 uM after 72 hrs by MTT assay; type: cell-based; details: c2c12, 72 h
[19] = Cytotoxicity against mouse C3H10T1/2 cells assessed as cell death at 100 uM after 72 hrs by MTT assay; type: cell-based; details: c3h 10t1/2, 72 h
[20] = tested on: C2C12; test: Inhibition of differentiation in mouse C2C12 cells assessed as suppression of MyHC expression at 1 uM by HRP-peroxidase-based immunocytochemistry; type: functional, cell-based
How it was run: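 C2C12 myoblasts grown with compound through differentiation, normally complete within 48 hours. Fusion into myotubes was scored, along with expression of the early marker myogenin and of myosin heavy chain (MyHC) in myotubes.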

[21] = tested on: C3H 10T1/2; test: Inhibition of differentiation of mouse C3H10T1/2 cells to adipocytes assessed as lipid accumulation at 1 uM by oil red O staining-based assay; type: functional, cell-based
How it was run: (§6)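 C3H10T1/2 mesenchymal cells induced toward adipocytes with an adipogenic cocktail in presence of compound. Lipid droplet accumulation visualized by Oil Red O staining.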

[22] = tested on: C3H 10T1/2; test: Inhibition of differentiation of mouse C3H10T1/2 cells to adipocytes assessed as lipid accumulation at 20 uM by oil red O staining-based assay; type: functional, cell-based; how it was run: as §6
[23] = Drug recovery in cell media after 1 week at 37 degC by HPLC analysis; type: physicochemical; details: read-out: Drug recovery
[24] = target: T2, SWI/SNF-related matrix-associated actin-dependent regulator of chromatin subfamily A member 2; test: Inhibition of chromatin binding to full length GFP-tagged wild type SMARCA2 expressed in human U2OS cells assessed as acceleration of FRAP half-recovery time incubated for 1 hr in presence of SAHA by FRAP assay; type: cell-based
How it was run: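 U2OS cells transfected with GFP-SMARCA2 (WT) and treated with SAHA to induce hyperacetylation, with compound given at several doses. The mutant control was GFP-SMARCA2 N1464F (acetyl-lysine-recognising asparagine).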

[25] = target: T1, Protein polybromo-1; test: Inhibition of chromatin binding to full length GFP-tagged PB1 expressed in human U2OS cells assessed as acceleration of FRAP half-recovery time at 100 nM incubated for 1 hr in presence of SAHA by FRAP assay; type: cell-based; how it was run: as §3
[26] = tested on: C2C12; test: Inhibition of differentiation in mouse C2C12 cells assessed as suppression of MyHC expression at 5 uM by HRP-peroxidase-based immunocytochemistry; type: functional, cell-based; how it was run: as §4
[27] = tested on: C3H 10T1/2; test: Inhibition of differentiation of mouse C3H10T1/2 cells to adipocytes assessed as lipid accumulation at 5 uM by oil red O staining-based assay; type: functional, cell-based
How it was run: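 C3H10T1/2 mesenchymal cells induced to differentiate to adipocytes with an adipogenic cocktail in the presence of compound; lipid droplet accumulation visualised by Oil Red O staining.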

[28] = target: T2, SWI/SNF-related matrix-associated actin-dependent regulator of chromatin subfamily A member 2; test: Binding affinity to human SMARCA2 expressed in BL21 (DE3)-R3-BirA cells by isothermal titration calorimetry

ΔTm [1] [°C]	ΔTm [2] [°C]	ΔTm [3] [°C]	ΔTm [4] [°C]	ΔTm [5] [°C]	ΔTm [6] [°C]	ΔTm [7] [°C]	SMILES	other results
2.2	0.9	0.6	7.6	7.5	4.1	6.1	CC(C)(C)OC(=O)N1CCN(/C=C/C(=O)c2ccccc2O)C2(CC2)C1	–
2.3	1.1	0.7	5.7	5.5	3	4.7	O=C(/C=C/N1CCCC1)c1ccccc1O	–
0.1	0	0.3	0.4	0.7	-0.4	0.7	COc1cccc(C(=O)/C=C/N2CCCC2)c1O	–
2.5	1.1	0.4	8.3	5.4	2.4	6.1	O=C(/C=C/N1CCc2c(ccnc2N[C@H]2CC[C@H](O)CC2)C1)c1ccccc1O	–
0.7	0.3	0.6	4.6	2.9	1.1	2.9	O=C(/C=C/N1CCN(c2ncccn2)CC1)c1ccccc1O	–
6.7	3.5	2.4	9.1	–	–	7.7	O=C(/C=C/N1CCc2c(ncnc2NC2CC2)C1)c1ccccc1O	Kd [8]: 152 nM; Kd [9]: 28 nM; Kd [10]: 49 nM; t1/2 [11]: 20 h
–	–	–	-0.4	0.7	-0.4	0.7	C#CCNc1ccnc(N2C[C@H]3C[C@@H]2CN3/C=C/C(=O)c2cccc(OC)c2O)n1	inhibition [12]: inactive

The next lines start with the compound.

SMILES	ΔTm [1] [°C]	ΔTm [2] [°C]	ΔTm [3] [°C]	ΔTm [4] [°C]	ΔTm [5] [°C]	ΔTm [6] [°C]	ΔTm [7] [°C]	other results
O=C(/C=C/N1CC2CCC(CC2)C1)c1ccccc1O	5.2	3.3	2	6.6	5.1	2	3.8	–
O=C(/C=C/N1CCc2c(ncn2Cc2ccccc2)C1)c1ccccc1O	4.6	1.9	1.6	8	5.8	3	5.3	–
CC(C)(C)c1nc2c(n1CC1CC1)CCN(/C=C/C(=O)c1ccccc1O)C2	3.8	1.5	1.2	8	5.9	3.8	5.8	–
O=C(/C=C/N1CCc2cn[nH]c2C1)c1ccccc1O	4.1	1.7	1.2	7.8	7.8	4.8	7	–
O=C(/C=C/N1CCN(c2cccc(OCc3ccncc3)n2)CC1)c1ccccc1O	0.9	0.7	1.3	7	7.4	3.7	7.5	–
O=C(/C=C/N1CCC(c2cc[nH]n2)CC1)c1ccccc1O	3.2	1.8	1	6.9	8.2	3.9	6.3	–
O=C(/C=C/N1C[C@H]2C[C@@H]1CN2c1ccccn1)c1ccccc1O	–	–	–	–	8.2	5	–	inhibition [13]: Active; t1/2 [11]: > 250 h; Activity [14]: inactive; Activity [15]: inactive; Activity [16]: Non-toxic; Activity [17]: Non-toxic; Activity [18]: 50%; Activity [19]: 50%; inhibition [20]: Active; inhibition [21]: Active; inhibition [22]: Active; remaining at 168 h [23]: > 90%
O=C(/C=C/N1[C@H]2CC[C@@H]1c1ncnc(NC3CC3)c1C2)c1ccccc1O	5.9	6.4	2.1	9.3	8.5	–	7.4	inhibition [13]: Active; inhibition [24]: Dose-dependent effect; inhibition [12]: Active; inhibition [25]: inactive; Activity [14]: inactive; Activity [15]: inactive; Activity [16]: Non-toxic; Activity [17]: Non-toxic; Activity [18]: 50%; Activity [19]: 50%; inhibition [26]: Active; inhibition [27]: Active; Kd [28]: 37.3 nM
CN(C)/C=C/C(=O)c1ccccc1O	2	0.5	0.7	4.9	4.8	2	3.3	–
CN(C)c1ncnc2c1CCN(/C=C/C(=O)c1ccccc1O)C2	3.5	1.3	1.2	5.1	4.1	2.2	3.4	–
